High-throughput results as filed in PubChem.
Sampled rows, rich in hits. Any-hit rate of the full collection: about 3.1%.
CFTR F508del cor: F508del CFTR correction, initial screen, CFBE line, single point | CFBE cells, YFP halide quenching; stimulated with forskolin plus potentiator P3; % fluorescence drop versus neutral controls | activity (quench increase), % at 7.58 µM | 0.36% of 350,000 active;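 active = mean added fluorescence quench of at least 8% versus neutral control, with both replicates also reaching 8%; inconclusive = only one of the mean or replicate conditions met; inactive = mean below 8% and not both replicates reaching 8%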;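 note: cells transiently co-express mutant CFTR-F508del with the halide-sensitive YFP; corrector assay measuring rescue of mutant channel to the surface after 24 h compound exposure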
S100A4 MyoIIA: inhibitors of S100A4-myosin IIA peptide binding, primary screen, biochemical, fluorescence polarization, TAMRA-MyoIIA peptide | inhibition, % at 10.7 µM | 0.14% of 360,000 active | AID 652163, 2013 | Protein S100-A4 (Homo sapiens), P26447;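 active = mean inhibition of at least 70% across replicates, with every replicate also reaching that level; inconclusive = mean inhibition reaches 70% but some replicates fall short; inactive = mean inhibition below 70%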
Target sequence (P26447 whole entry, looked up): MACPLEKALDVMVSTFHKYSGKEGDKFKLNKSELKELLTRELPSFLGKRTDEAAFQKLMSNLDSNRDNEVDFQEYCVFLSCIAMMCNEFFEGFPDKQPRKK
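Test system – S100A4 monomer (human) · Compound – single-point compound testing · Schedule – 5 min incubation before reading · Probe or stimulus – TAMRA-labelled myosin IIA heavy-chain peptide probe, 5 nM · Benchmarks – neutral control DMSO, positive control TFP · Medium – Calcium-containing HEPES buffer, pH 7.2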
ERAP1 inh: human ERAP1 aminopeptidase inhibitors, primary screen, biochemical, single point, plate reader; recombinant ERAP1, Leu-AMC fluorescence, 60 min; inhibition, % at 10.7 µM; 0.15% of 340,000 active; AID 652197, 2013; Endoplasmic reticulum aminopeptidase 1 (Homo sapiens), Q9NZ08;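 active = mean replicate inhibition of at least 30%, or all replicates individually reaching that 30% level; inactive = mean below 30% and not every replicate reaching it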;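 note: 0% = neutral control wells and 100% = L-leucinethiol positive control wells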
SIRT5 block: SIRT5 desuccinylase inhibitors, primary screen, biochemical, fluorescence imaging, single point, set 5; NAD-dependent protein deacylase sirtuin-5, mitochondrial (Homo sapiens), Q9NXA8; Purified SirT5, succinyl-peptide AMC, trypsin-coupled fluorescence; inhibition, % at 15 µM; 1.1% of 330,000 active; AID 652115, 2013; in the data active = inhibition above about 15%; inconclusive = no clear call, values can overlap the other calls
Target sequence (Q9NXA8 whole entry, looked up): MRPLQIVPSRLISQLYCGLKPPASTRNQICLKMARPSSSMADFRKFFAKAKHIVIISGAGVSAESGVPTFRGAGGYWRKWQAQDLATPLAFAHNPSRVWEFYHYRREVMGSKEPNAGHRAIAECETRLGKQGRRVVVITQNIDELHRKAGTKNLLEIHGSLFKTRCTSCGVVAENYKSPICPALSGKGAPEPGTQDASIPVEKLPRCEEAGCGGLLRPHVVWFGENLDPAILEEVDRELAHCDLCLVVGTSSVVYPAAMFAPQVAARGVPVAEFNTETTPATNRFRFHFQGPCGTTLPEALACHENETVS
Ecoli rRNA inh: reduced GFP signal of wild-type E. coli, primary screen, bacterial rRNA inhibitor project, GFP/RFP fluorescence, OD600, single point; E. coli WT GFP vs humanized-ribosome RFP mutants, 24 h; stronger effect = lower value; DMSO median 0, no signal -100; GFP signal change (wild-type ribosome), % (test concentration not listed); 1.6% of 350,000 active;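 active = significant combined selectivity score with lowered wild-type GFP, culture density cut under 30%, mutant RFP and density less affected; inactive = any of these conditions unmet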
AID977621: growth inhibition of wild-type GFP E. coli, dose response, H69 mutant RFP, cherry-pick | AID 977621, 2014 | 1,900 tested, under 10 active | activity change, negative = inhibition at 50 µM | shares compounds with Ecoli rRNA inh | E. coli wild-type GFP strain growth, fluorescence, 24 h;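 active = Wild-type ribosome reporter drop at least double the humanized mutant ribosome reporter drop, growth loss under a set limit; inconclusive = no clear call, values can overlap the other calls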;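 note: wild-type GFP and H69 mutant RFP strains grown together 50/50 in each well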
AID977628: E. coli growth inhibition, wild-type GFP versus h24 humanized RFP strain, dose response, h24 mutant RFP vs wild-type GFP, cherry-pick; shares compounds with Ecoli rRNA inh; E. coli WT GFP strain growth, fluorescence, 24 h; activity change, negative = inhibition at 50 µM; 1,900 tested, under 10 active;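 active = compound lowering the normal-ribosome reporter at least twice as much as the humanized-ribosome reporter, growth loss under a set limit; inconclusive = no clear call, values can overlap the other calls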;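 note: wild-type GFP and h24 humanized RFP strains co-cultured 1 to 1 per well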
* hit, by the source's call; ! = repeats disagree.

`O=C(NC1CCCC(C(F)(F)F)C1)c1ccc([N+](=O)[O-])o1` (stereo unspecified) gave CFTR F508del cor -5, S100A4 MyoIIA 0, ERAP1 inh -3, SIRT5 block 0, Ecoli rRNA inh -24* and AID977628 inconclusive.
For CCCNC(=O)c1noc2c1CCc1cc(OC)ccc1-2 the results were CFTR F508del cor -2, S100A4 MyoIIA -4, ERAP1 inh 1, SIRT5 block -1, Ecoli rRNA inh -28* and AID977621 inconclusive.
For O=C(Nc1ccc(C(=O)c2ccccc2)cc1)c1ccccc1 the results were CFTR F508del cor -2, S100A4 MyoIIA -7, ERAP1 inh 2, SIRT5 block -3, Ecoli rRNA inh -22* and AID977621 -3.3.
`O=S(=O)(Cc1ccccc1)N1CCCCN2[C@@H](CO)[C@H](c3ccc(C#Cc4ccccc4)cc3)[C@@H]2C1` gave CFTR F508del cor -2, S100A4 MyoIIA 4, ERAP1 inh -1, SIRT5 block 0, Ecoli rRNA inh -47* and AID977628 inconclusive.
`COc1ccccc1C1CCN(C(=O)c2ccco2)CC1` gave CFTR F508del cor -1, S100A4 MyoIIA -12, ERAP1 inh -2, SIRT5 block 4, Ecoli rRNA inh -23*, AID977621 -4.1 and AID977628 inconclusive.
For COc1ccc(S(=O)(=O)Nc2ccc3c(c2)CC(=O)N([C@@H](C)CO)C[C@H](C)[C@@H](CN(C)Cc2ccc(Cl)c(Cl)c2)O3)cc1 the results were CFTR F508del cor 4, S100A4 MyoIIA -1, ERAP1 inh 4, SIRT5 block 9 and Ecoli rRNA inh 2.
For C[C@@H]1CN([C@H](C)CO)S(=O)(=O)c2ccc(C#C[C@@H](C)O)cc2O[C@H]1CN(C)Cc1ccccc1 the results were CFTR F508del cor -3, S100A4 MyoIIA 14, ERAP1 inh -1, SIRT5 block 2 and Ecoli rRNA inh -8.
C[C@@H]1CN([C@H](C)CO)C(=O)c2cccc(N(C)C)c2O[C@@H]1CN(C)Cc1ccc2c(c1)OCO2 was read as CFTR F508del cor 0, S100A4 MyoIIA 66, ERAP1 inh 4, SIRT5 block 4 and Ecoli rRNA inh 3.
Screening C[C@H](CO)N1C[C@H](C)[C@H](CN(C)C)Oc2ccc(NC(=O)C3CC3)cc2C1=O returned CFTR F508del cor 2, S100A4 MyoIIA -4, ERAP1 inh 2, SIRT5 block -6 and Ecoli rRNA inh 2.
Screening COC(=O)[C@]1(Sc2ccc(C)cc2)CC(=O)N[C@@H]1c1ccccc1 returned CFTR F508del cor -2, S100A4 MyoIIA 26, SIRT5 block -5, Ecoli rRNA inh -21*, AID977621 -6.4 and AID977628 inconclusive.
Screening COc1cccc(-c2ccc([C@H]3[C@@H](C#N)N(C(=O)c4ccccn4)[C@H]3CO)cc2)c1 returned CFTR F508del cor 1, S100A4 MyoIIA -2, ERAP1 inh -1, SIRT5 block 0 and Ecoli rRNA inh -6.
For O=c1[nH]c(=S)[nH]c2scc(-c3ccc(Br)cc3)c12 the results were CFTR F508del cor 1, S100A4 MyoIIA -1, SIRT5 block 0 and Ecoli rRNA inh 0.
For Cc1ccc(S(=O)(=O)Nc2ccc3c(c2)C(=O)N([C@@H](C)CO)C[C@H](C)[C@H](CN(C)S(=O)(=O)c2ccccc2)OCCCC[C@@H](C)O3)cc1 the results were CFTR F508del cor 1, S100A4 MyoIIA -17, ERAP1 inh 0, SIRT5 block 24* and Ecoli rRNA inh -2.
For O=C(CC1SC(=O)N(Cc2ccccc2Cl)C1=O)Nc1nccs1 (stereo unspecified) the results were CFTR F508del cor 2, S100A4 MyoIIA -3, ERAP1 inh 0, SIRT5 block -3, Ecoli rRNA inh -22*, AID977621 -5.8 and AID977628 -9.6.
